Drawing on article PMC5615865 (Research in Pharmaceutical Sciences, 2017), this text covers IC50 and pKa for two compounds.

Structures are written as SMILES.

Series [1] concerns the target Jack bean urease (Canavalia ensiformis, UniProt P07374). Put plainly: Urease inhibitory assay. Particulars: urea 25 mM, pH 7.4, 37°C, triplicate. The format is biochemical. Put shortly: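 Enzyme solution (2 mg/mL stock) was mixed with urea and test compound at various concentrations in 100 mM sodium phosphate, pH 7.4, then incubated 30 min at 37°C. An aliquot was taken into phenol–nitroprusside and alkaline hypochlorite–NaOH reagents and incubated a further 30 min at 37°C, and A625 was read. % inhibition was calculated against the solvent-plus-enzyme control, and IC50 was fitted. Run in triplicate with a hydroxyurea standard.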

The conditions of series [2]: no reference given; cited from earlier work.

Jack bean urease, sequence (P07374 whole entry, looked up): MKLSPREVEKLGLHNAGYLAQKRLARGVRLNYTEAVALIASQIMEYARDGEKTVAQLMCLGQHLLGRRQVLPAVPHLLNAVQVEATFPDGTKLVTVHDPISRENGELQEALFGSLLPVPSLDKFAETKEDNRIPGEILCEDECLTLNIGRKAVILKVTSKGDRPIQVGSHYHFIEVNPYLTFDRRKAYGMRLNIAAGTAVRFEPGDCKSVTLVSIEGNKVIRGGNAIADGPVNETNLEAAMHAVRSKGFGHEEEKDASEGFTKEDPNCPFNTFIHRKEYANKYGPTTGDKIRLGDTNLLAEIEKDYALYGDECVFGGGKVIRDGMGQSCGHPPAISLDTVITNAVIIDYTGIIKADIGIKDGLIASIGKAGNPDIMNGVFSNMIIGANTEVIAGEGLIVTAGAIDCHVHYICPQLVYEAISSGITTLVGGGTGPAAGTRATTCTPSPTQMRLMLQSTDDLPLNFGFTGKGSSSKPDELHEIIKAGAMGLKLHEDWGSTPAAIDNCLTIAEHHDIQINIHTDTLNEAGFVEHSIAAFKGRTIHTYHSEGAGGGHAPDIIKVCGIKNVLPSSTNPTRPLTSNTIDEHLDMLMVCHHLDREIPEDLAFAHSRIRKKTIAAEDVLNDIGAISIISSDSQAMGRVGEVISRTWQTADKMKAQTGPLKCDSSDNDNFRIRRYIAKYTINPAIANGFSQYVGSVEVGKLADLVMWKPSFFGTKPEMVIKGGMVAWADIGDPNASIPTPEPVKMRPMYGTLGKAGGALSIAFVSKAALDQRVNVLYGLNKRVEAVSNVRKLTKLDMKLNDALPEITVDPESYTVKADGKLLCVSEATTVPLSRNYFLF

In the case of `NC(=O)NO` [hydroxyurea], the IC50 in series [1] worked out at 100 µM. With `COC(=O)CC(C)=O` [methyl acetoacetate], the pKa in series [2] was 11.0.
